This passage reports Activity, Ratio Ki and Ki results from ChEMBL document CHEMBL1140216, “Triazine compounds as antagonists at Bv8-prokineticin receptors” (J Med Chem, 2008).

pKi: −log10 of the molar value.

In assay [1] the target is T1, Prokineticin receptor 1 (Homo sapiens, UniProt Q8TCW9). Briefly: Antagonist activity at PKR1 expressed in CHO cell membrane assessed as reduction of Bv8-induced increase in intracellular calcium level at 300 nM. The assay is classed as functional, cell-based. More on the design: scale not given: the % may be the effect or the level left. An outline of the steps: (§1)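 Intact CHO cells transfected with PKR1 or PKR2. Compound preincubated 4 min, then challenged with 1 nM Bv8, and fluorescence followed for 2 min. Intracellular Ca2+ was read as the 340/380 nm […] ratio, and the result was scored as the percentage of cells responding to Bv8.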
T1 sequence (Q8TCW9 whole entry): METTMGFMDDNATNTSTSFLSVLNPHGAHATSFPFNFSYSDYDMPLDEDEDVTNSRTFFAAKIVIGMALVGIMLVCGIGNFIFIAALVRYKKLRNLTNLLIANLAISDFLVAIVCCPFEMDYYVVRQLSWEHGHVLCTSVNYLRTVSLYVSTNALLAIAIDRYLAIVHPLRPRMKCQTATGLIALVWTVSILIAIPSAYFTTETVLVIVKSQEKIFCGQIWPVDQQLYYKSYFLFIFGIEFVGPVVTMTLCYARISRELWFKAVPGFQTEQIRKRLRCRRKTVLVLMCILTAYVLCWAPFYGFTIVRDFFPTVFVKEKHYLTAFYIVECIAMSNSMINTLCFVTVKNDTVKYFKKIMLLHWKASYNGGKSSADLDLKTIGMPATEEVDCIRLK
In general terms: A change in cytosolic calcium serves as a functional read-out for many receptors and channels.

Assay [2] in a line: Selectivity for ratio of Ki for PKR2 to Ki for PKR1.
For assay [3], the target named is T2, Prokineticin receptor 2 (Homo sapiens, UniProt Q8NFJ6). Description: Antagonist activity at PKR2 expressed in CHO cell membrane assessed as reduction of Bv8-induced increase in intracellular calcium level at 100 nM. The assay is classed as functional, cell-based. More on the design: scale not given: the % may be the effect or the level left. An outline of the steps:
as §1

In assay [4] the target is T1, Prokineticin receptor 1. Briefly: Antagonist activity at PKR1 expressed in CHO cell membrane assessed as reduction of Bv8-induced increase in intracellular calcium level at 100 nM. The assay is classed as functional, cell-based. More on the design: scale not given: the % may be the effect or the level left. An outline of the steps: as §1
Assay [5] concerns the target T2, Prokineticin receptor 2. Briefly: Antagonist activity at PKR2 expressed in CHO cell membrane assessed as reduction of Bv8-induced increase in intracellular calcium level at 300 nM. More on the design: scale not given: the % may be the effect or the level left. The assay is classed as functional, cell-based. An outline of the steps:
as §1

Assay [6] has as its target T1, Prokineticin receptor 1. Briefly: Displacement of [I125]MIT from PKR1 expressed in CHO cell membrane. The assay is classed as cell membranes.
Assay [7] addresses T2, Prokineticin receptor 2. Description: Displacement of [I125]MIT from PKR2 expressed in CHO cell membrane. The assay is classed as cell membranes.
The target of assay [8] is T1, Prokineticin receptor 1. Description: Antagonist activity at PKR1 expressed in CHO cell membrane assessed as reduction of Bv8-induced increase in intracellular calcium level at 10 uM. The assay is classed as functional, cell-based. Set-up: scale not given: the % may be the effect or the level left. Put shortly:
as §1

For assay [9], the target named is T1, Prokineticin receptor 1. Description: Antagonist activity at PKR1 expressed in CHO cell membrane assessed as reduction of Bv8-induced increase in intracellular calcium level at 1 mM. The assay is classed as functional, cell-based. More on the design: scale not given: the % may be the effect or the level left. Put shortly: as §1
For assay [10], the target named is T2, Prokineticin receptor 2. Briefly: Antagonist activity at PKR2 expressed in CHO cell membrane assessed as reduction of Bv8-induced increase in intracellular calcium level at 10 uM. The assay is classed as functional, cell-based. More on the design: scale not given: the % may be the effect or the level left. Put shortly:
as §1

Assay [11] has as its target T2, Prokineticin receptor 2. Description: Antagonist activity at PKR2 expressed in CHO cell membrane assessed as reduction of Bv8-induced increase in intracellular calcium level at 1 mM. The assay is classed as functional, cell-based. Set-up: scale not given: the % may be the effect or the level left. An outline of the steps: as §1
The target of assay [12] is T1, Prokineticin receptor 1. Description: Antagonist activity at PKR1 expressed in CHO cell membrane assessed as reduction of Bv8-induced increase in intracellular calcium level at 100 uM. The assay is classed as functional, cell-based. More on the design: scale not given: the % may be the effect or the level left. An outline of the steps:
as §1

T2 sequence (Q8NFJ6 whole entry): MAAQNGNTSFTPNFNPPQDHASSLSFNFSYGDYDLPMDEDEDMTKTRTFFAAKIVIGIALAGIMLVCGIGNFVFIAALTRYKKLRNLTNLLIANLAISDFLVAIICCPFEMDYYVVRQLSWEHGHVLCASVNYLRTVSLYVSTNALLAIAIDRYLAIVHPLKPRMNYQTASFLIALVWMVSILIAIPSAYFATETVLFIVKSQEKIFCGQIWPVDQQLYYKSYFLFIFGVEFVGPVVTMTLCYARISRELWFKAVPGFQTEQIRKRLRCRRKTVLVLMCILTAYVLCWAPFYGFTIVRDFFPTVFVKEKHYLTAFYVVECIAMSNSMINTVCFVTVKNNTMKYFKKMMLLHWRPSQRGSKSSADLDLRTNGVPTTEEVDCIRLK

With `CCc1ccc(Cn2c(=O)nc(NCCNC(=N)N)n(Cc3ccc(OC)cc3)c2=O)cc1`, the Activity on Prokineticin receptor 1 [1] was 4%; on Prokineticin receptor 2 [3], 48%; on Prokineticin receptor 1 [4], 52%; on Prokineticin receptor 2 [5] it was 6%. In addition, the Ratio Ki in [2] stood at 70. Besides, the values for the pKi on Prokineticin receptor 1 [6] and at Prokineticin receptor 2 [7] were 7.66 and 5.79, respectively.

Regarding `CCc1ccc(Cn2c(=O)nc(NCCN)n(Cc3ccc(OC)cc3)c2=O)cc1`, the Activity was 90% at Prokineticin receptor 1 [8], 0.3% at Prokineticin receptor 1 [9], 89% on Prokineticin receptor 2 [10] and 2% on Prokineticin receptor 2 [11]. Besides, the negative-log Ki (pKi) – broadly, the Ki on a negative log10 scale, so that one unit is a factor of ten – on Prokineticin receptor 1 [6] was 6.36; on Prokineticin receptor 2 [7] it was 4.63.

For `CCc1ccc(Cn2c(=O)nc(NCCN=C3NCCN3)n(Cc3ccc(OC)cc3)c2=O)cc1`, the negative-log Ki (pKi) was 5.33 on Prokineticin receptor 1 [6] and 4.15 on Prokineticin receptor 2 [7].

On to `CCc1ccc(Cn2c(=O)nc(NCCNC3=NCCN3)n(Cc3ccc(OC)cc3)c2=O)cc1`, for which the Activity at Prokineticin receptor 1 [12] is 91%.
